Experimental data published in ChEMBL document CHEMBL1136453, “New classes of antibacterial oxazolidinones with C-5, methylene O-linked heterocyclic side chains” (2003).
Converted amounts (≈) assume the structure as drawn.

Key:
Staphylococcus aureus [1] = test: In vitro minimum inhibitory concentration against coagulase negative Staphylococcus aureus methicillin resistant (CNSMR); type: functional
Staphylococcus aureus [2] = test: In vitro minimum inhibitory concentration against Staphylococcus aureus MRQR; type: functional
Enterococcus faecalis = test: In vitro minimum inhibitory concentration against Enterococcus faecalis; type: functional
Procedure, shortened: (§1)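 Agar dilution per NCCLS protocol with doubling dilutions from 128 to 0.008 mg/L, incubated at 37 °C. Strains came from an in-house culture collection. MIC reported in mg/L.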

Staphylococcus aureus [3] = test: In vitro minimum inhibitory concentration against Staphylococcus aureus Oxford; type: functional
Streptococcus pyogenes = test: In vitro minimum inhibitory concentration against Streptococcus pyogenes penicillin sensitive; type: functional; procedure, shortened: as §1
Staphylococcus aureus [4] = test: In vivo antibacterial activity against Staphylococcus aureus after intravenous administration (10 mg/kg) in mice using (MTT) mouse thigh test
[5] = In vivo antibacterial activity against Staphylococcus aureus after intravenous administration (5 mg/kg) in mice using (MTT) mouse thigh test
[6] = Staphylococcus aureus, read-out: MIC

Cc1ccnc(OC[C@H]2CN(c3ccc(C4=CCOCC4)c(F)c3)C(=O)O2)c1
MIC (Staphylococcus aureus [1]): 2 µg/mL (≈ 5.2 µM) | MIC (Staphylococcus aureus [2]): 2 µg/mL (≈ 5.2 µM) | MIC (Enterococcus faecalis): 4 µg/mL (≈ 10.4 µM) | MIC (Staphylococcus aureus [3]; [6]): 2 µg/mL (≈ 5.2 µM) | MIC (Streptococcus pyogenes): 4 µg/mL (≈ 10.4 µM)

CS(=O)(=O)c1ccc(N2C[C@H](COc3nccs3)OC2=O)cc1F
MIC (Staphylococcus aureus [1]): 32 µg/mL (≈ 85.9 µM) | MIC (Staphylococcus aureus [2]): 16 µg/mL (≈ 43 µM) | MIC (Enterococcus faecalis): 32 µg/mL (≈ 85.9 µM) | MIC (Staphylococcus aureus [3]; [6]): 16 µg/mL (≈ 43 µM) | MIC (Streptococcus pyogenes): 16 µg/mL (≈ 43 µM)

O=C(OC[C@@H](O)CO)N1CC=C(c2ccc(N3C[C@H](COc4ccon4)OC3=O)cc2F)CC1
MIC (Staphylococcus aureus [1]): 0.5 µg/mL (≈ 1.05 µM) | MIC (Staphylococcus aureus [2]): 0.5 µg/mL (≈ 1.05 µM) | MIC (Enterococcus faecalis): 1 µg/mL (≈ 2.09 µM) | MIC (Staphylococcus aureus [3]; [6]): 0.25 µg/mL (≈ 0.524 µM) | Activity (Staphylococcus aureus [4]): 0.48 | Activity [5]: 0.27 | MIC (Streptococcus pyogenes): 0.5 µg/mL (≈ 1.05 µM)

O=C([C@@H](O)CO)N1CC=C(c2c(F)cc(N3C[C@H](COc4ccon4)OC3=O)cc2F)CC1 [POSIZOLID]
MIC (Staphylococcus aureus [1]): 0.5 µg/mL (≈ 1.07 µM) | MIC (Staphylococcus aureus [2]): 0.5 µg/mL (≈ 1.07 µM) | MIC (Enterococcus faecalis): 0.5 µg/mL (≈ 1.07 µM) | MIC (Staphylococcus aureus [3]; [6]): 0.25 µg/mL (≈ 0.537 µM) | Activity (Staphylococcus aureus [4]): 0.98 | Activity [5]: 0.7 | MIC (Streptococcus pyogenes): 0.25 µg/mL (≈ 0.537 µM)

CC(=O)N1CC=C(c2ccc(N3C[C@H](COc4ccon4)OC3=O)cc2F)CC1
MIC (Staphylococcus aureus [1]): 0.5 µg/mL (≈ 1.25 µM) | MIC (Staphylococcus aureus [2]): 0.5 µg/mL (≈ 1.25 µM) | MIC (Enterococcus faecalis): 1 µg/mL (≈ 2.49 µM) | MIC (Staphylococcus aureus [3]; [6]): 0.5 µg/mL (≈ 1.25 µM) | Activity (Staphylococcus aureus [4]): 0.81 | Activity [5]: 0.17 | MIC (Streptococcus pyogenes): 1 µg/mL (≈ 2.49 µM)

CN1CC=C(c2c(F)cc(N3C[C@H](COc4ccon4)OC3=O)cc2F)CC1
MIC (Staphylococcus aureus [1]): 2 µg/mL (≈ 5.11 µM) | MIC (Staphylococcus aureus [2]): 2 µg/mL (≈ 5.11 µM) | MIC (Enterococcus faecalis): 4 µg/mL (≈ 10.2 µM) | MIC (Staphylococcus aureus [3]; [6]): 2 µg/mL (≈ 5.11 µM) | MIC (Streptococcus pyogenes): 1 µg/mL (≈ 2.56 µM)

N#CCCS(=O)(=O)C[C@H](O)C(=O)N1CC=C(c2c(F)cc(N3C[C@H](COc4ccon4)OC3=O)cc2F)CC1
MIC (Staphylococcus aureus [1]): 0.5 µg/mL (≈ 0.883 µM) | MIC (Staphylococcus aureus [2]): 0.5 µg/mL (≈ 0.883 µM) | MIC (Enterococcus faecalis): 1 µg/mL (≈ 1.77 µM) | MIC (Staphylococcus aureus [3]; [6]): 0.25 µg/mL (≈ 0.441 µM) | MIC (Streptococcus pyogenes): 0.5 µg/mL (≈ 0.883 µM)

Cc1cccnc1OC[C@H]1CN(c2ccc(C3=CCOCC3)c(F)c2)C(=O)O1
MIC (Staphylococcus aureus [1]): 16 µg/mL (≈ 41.6 µM) | MIC (Staphylococcus aureus [2]): 16 µg/mL (≈ 41.6 µM) | MIC (Enterococcus faecalis): 32 µg/mL (≈ 83.2 µM) | MIC (Staphylococcus aureus [3]; [6]): 8 µg/mL (≈ 20.8 µM) | MIC (Streptococcus pyogenes): 8 µg/mL (≈ 20.8 µM)

O=C1O[C@@H](COc2cccnc2)CN1c1ccc(C2=CCOCC2)c(F)c1
MIC (Staphylococcus aureus [1]): 4 µg/mL (≈ 10.8 µM) | MIC (Staphylococcus aureus [2]): 4 µg/mL (≈ 10.8 µM) | MIC (Enterococcus faecalis): 8 µg/mL (≈ 21.6 µM) | MIC (Staphylococcus aureus [3]; [6]): 4 µg/mL (≈ 10.8 µM) | MIC (Streptococcus pyogenes): 8 µg/mL (≈ 21.6 µM)

O=C([C@@H](O)CO)N1CC=C(c2ccc(N3C[C@H](COc4ccon4)OC3=O)cc2F)CC1
MIC (Staphylococcus aureus [1]): 0.5 µg/mL (≈ 1.12 µM) | MIC (Staphylococcus aureus [2]): 0.5 µg/mL (≈ 1.12 µM) | MIC (Enterococcus faecalis): 1 µg/mL (≈ 2.24 µM) | MIC (Staphylococcus aureus [3]; [6]): 0.25 µg/mL (≈ 0.559 µM) | Activity (Staphylococcus aureus [4]): 1.04 | Activity [5]: 0.63 | MIC (Streptococcus pyogenes): 0.5 µg/mL (≈ 1.12 µM)

O=C(CO)N1CC=C(c2ccc(N3C[C@H](COc4cnsn4)OC3=O)cc2F)CC1
MIC (Staphylococcus aureus [1]): 0.25 µg/mL (≈ 0.575 µM) | MIC (Staphylococcus aureus [2]): 0.25 µg/mL (≈ 0.575 µM) | MIC (Enterococcus faecalis): 0.25 µg/mL (≈ 0.575 µM) | MIC (Staphylococcus aureus [3]; [6]): 0.13 µg/mL (≈ 0.299 µM) | Activity (Staphylococcus aureus [4]): 1.21 | Activity [5]: 0.78 | MIC (Streptococcus pyogenes): 0.25 µg/mL (≈ 0.575 µM)

C[C@H](O)C(=O)N1CC=C(c2c(F)cc(N3C[C@H](COc4ccon4)OC3=O)cc2F)CC1
MIC (Staphylococcus aureus [1]): 0.5 µg/mL (≈ 1.11 µM) | MIC (Staphylococcus aureus [2]): 0.5 µg/mL (≈ 1.11 µM) | MIC (Enterococcus faecalis): 1 µg/mL (≈ 2.23 µM) | MIC (Staphylococcus aureus [3]; [6]): 0.5 µg/mL (≈ 1.11 µM) | Activity (Staphylococcus aureus [4]): 1.16 | Activity [5]: 0.64 | MIC (Streptococcus pyogenes): 1 µg/mL (≈ 2.23 µM)

O=C([C@H](O)CO)N1CC=C(c2c(F)cc(N3C[C@H](COc4ccon4)OC3=O)cc2F)CC1
MIC (Staphylococcus aureus [1]): 0.5 µg/mL (≈ 1.07 µM) | MIC (Staphylococcus aureus [2]): 0.25 µg/mL (≈ 0.537 µM) | MIC (Enterococcus faecalis): 0.5 µg/mL (≈ 1.07 µM) | MIC (Staphylococcus aureus [3]; [6]): 0.25 µg/mL (≈ 0.537 µM) | Activity (Staphylococcus aureus [4]): 0.55 | MIC (Streptococcus pyogenes): 0.25 µg/mL (≈ 0.537 µM)

O=C1O[C@@H](COc2cnccn2)CN1c1ccc(C2=CCOCC2)c(F)c1
MIC (Staphylococcus aureus [1]): 1 µg/mL (≈ 2.69 µM) | MIC (Staphylococcus aureus [2]): 1 µg/mL (≈ 2.69 µM) | MIC (Enterococcus faecalis): 2 µg/mL (≈ 5.39 µM) | MIC (Staphylococcus aureus [3]; [6]): 1 µg/mL (≈ 2.69 µM) | Activity (Staphylococcus aureus [4]): 0.35 | Activity [5]: 0.22 | MIC (Streptococcus pyogenes): 1 µg/mL (≈ 2.69 µM)

O=C(C(CO)Cn1ccnc1)N1CC=C(c2c(F)cc(N3C[C@H](COc4ccon4)OC3=O)cc2F)CC1 (some centres not stated)
MIC (Staphylococcus aureus [1]): 2 µg/mL (≈ 3.78 µM) | MIC (Staphylococcus aureus [2]): 2 µg/mL (≈ 3.78 µM) | MIC (Enterococcus faecalis): 2 µg/mL (≈ 3.78 µM) | MIC (Staphylococcus aureus [3]; [6]): 1 µg/mL (≈ 1.89 µM) | MIC (Streptococcus pyogenes): 1 µg/mL (≈ 1.89 µM)

N#Cc1ccc(OC[C@H]2CN(c3ccc(C4=CCOCC4)c(F)c3)C(=O)O2)nc1
MIC (Staphylococcus aureus [2]): > 128 µg/mL | MIC (Enterococcus faecalis): > 128 µg/mL | MIC (Staphylococcus aureus [3]; [6]): > 128 µg/mL | MIC (Streptococcus pyogenes): > 128 µg/mL

O=C1O[C@@H](COc2ccncc2)CN1c1ccc(C2=CCOCC2)c(F)c1
MIC (Staphylococcus aureus [1]): 32 µg/mL (≈ 86.4 µM) | MIC (Staphylococcus aureus [2]): 32 µg/mL (≈ 86.4 µM) | MIC (Enterococcus faecalis): 64 µg/mL (≈ 173 µM) | MIC (Staphylococcus aureus [3]; [6]): 16 µg/mL (≈ 43.2 µM) | MIC (Streptococcus pyogenes): 64 µg/mL (≈ 173 µM)

CC(O)C(=O)N1CC=C(c2c(F)cc(N3C[C@H](COc4ccon4)OC3=O)cc2F)CC1 (single isomer, unassigned)
MIC (Staphylococcus aureus [1]): 0.5 µg/mL (≈ 1.11 µM) | MIC (Staphylococcus aureus [2]): 0.5 µg/mL (≈ 1.11 µM) | MIC (Enterococcus faecalis): 1 µg/mL (≈ 2.23 µM) | MIC (Staphylococcus aureus [3]; [6]): 0.5 µg/mL (≈ 1.11 µM) | Activity (Staphylococcus aureus [4]): 1.02 | Activity [5]: 0.49 | MIC (Streptococcus pyogenes): 1 µg/mL (≈ 2.23 µM)

O=CN1CC=C(c2c(F)cc(N3C[C@H](COc4ccon4)OC3=O)cc2F)CC1
MIC (Staphylococcus aureus [1]): 0.5 µg/mL (≈ 1.23 µM) | MIC (Staphylococcus aureus [2]): 0.5 µg/mL (≈ 1.23 µM) | MIC (Enterococcus faecalis): 1 µg/mL (≈ 2.47 µM) | MIC (Staphylococcus aureus [3]; [6]): 0.25 µg/mL (≈ 0.617 µM) | Activity (Staphylococcus aureus [4]): 0.43 | Activity [5]: -0.01 | MIC (Streptococcus pyogenes): 0.5 µg/mL (≈ 1.23 µM)

O=C1O[C@@H](Cn2ccccc2=O)CN1c1ccc(C2=CCOCC2)c(F)c1
MIC (Staphylococcus aureus [1]): 32 µg/mL (≈ 86.4 µM) | MIC (Staphylococcus aureus [2]): 32 µg/mL (≈ 86.4 µM) | MIC (Enterococcus faecalis): 64 µg/mL (≈ 173 µM) | MIC (Staphylococcus aureus [3]): 32 µg/mL (≈ 86.4 µM) | MIC (Streptococcus pyogenes): 32 µg/mL (≈ 86.4 µM)

O=C1O[C@@H](COc2ccccc2)CN1c1ccc(C2=CCOCC2)c(F)c1
MIC (Staphylococcus aureus [2]): > 128 µg/mL | MIC (Enterococcus faecalis): > 128 µg/mL | MIC (Staphylococcus aureus [3]; [6]): > 128 µg/mL | MIC (Streptococcus pyogenes): > 128 µg/mL
